Assay results: ChEMBL document CHEMBL1149661, “Synthesis, biological evaluation, and molecular modeling of 3,5-substituted-N1-phenyl-N4,N4-di-n-butylsulfanilamides as antikinetoplastid antimicrotubule agents” (Bioorg Med Chem, 2007)

Assays:
Leishmania donovani = test: Growth inhibition against Leishmania donovani; type: functional, organism-based
[1] = Inhibition of Leishmania tarentolae tubulin assembly
How it was run: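 Purified Leishmania tarentolae tubulin, 1.5 mg/mL, polymerized with or without compound. Assembly read as the absorbance change at 351 nm after 20 min at 30 °C, compared with untreated controls. Assembly kinetics were also followed over time. IC50 is the mean ± SD of at least three independent experiments.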

[2] = tested on: Trypanosoma brucei brucei; test: Growth inhibition against Trypanosoma brucei brucei; type: functional, organism-based
Tubulin = Tubulin (Sus scrofa, UniProt P02554+P02550); test: Inhibition of porcine tubulin assembly; type: protein assay
How it was run: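 Purified porcine brain tubulin at a final 2 mg/mL (raised from 1.5 mg/mL to make control assembly more reproducible). Polymerization read as the absorbance change at 351 nm after 20 min at 30 °C relative to controls. IC50 is the mean ± SD of at least three independent experiments.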

[3] = Toxicity against monkey Vero cells; type: cell-based; settings: Chlorocebus sabaeus (monkey)
Tubulin (Sus scrofa) = Tubulin (Sus scrofa) (UniProt P02554+P02550); test: Inhibition of porcine tubulin assembly at 100 uM; type: protein assay
Tubulin (Sus scrofa), sequence (P02550 whole entry, looked up): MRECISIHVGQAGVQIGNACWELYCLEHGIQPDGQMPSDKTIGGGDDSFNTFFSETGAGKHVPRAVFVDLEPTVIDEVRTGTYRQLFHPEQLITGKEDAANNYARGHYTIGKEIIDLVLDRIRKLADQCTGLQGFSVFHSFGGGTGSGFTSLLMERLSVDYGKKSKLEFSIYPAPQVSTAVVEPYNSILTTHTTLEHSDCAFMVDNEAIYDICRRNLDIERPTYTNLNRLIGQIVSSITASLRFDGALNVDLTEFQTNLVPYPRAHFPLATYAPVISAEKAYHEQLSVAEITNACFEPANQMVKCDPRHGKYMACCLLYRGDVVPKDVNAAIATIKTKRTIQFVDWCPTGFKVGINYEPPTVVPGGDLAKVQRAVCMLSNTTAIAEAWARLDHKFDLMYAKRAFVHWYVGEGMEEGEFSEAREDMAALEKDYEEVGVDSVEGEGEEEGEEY
Tubulin (Sus scrofa), sequence (P02554 whole entry, looked up): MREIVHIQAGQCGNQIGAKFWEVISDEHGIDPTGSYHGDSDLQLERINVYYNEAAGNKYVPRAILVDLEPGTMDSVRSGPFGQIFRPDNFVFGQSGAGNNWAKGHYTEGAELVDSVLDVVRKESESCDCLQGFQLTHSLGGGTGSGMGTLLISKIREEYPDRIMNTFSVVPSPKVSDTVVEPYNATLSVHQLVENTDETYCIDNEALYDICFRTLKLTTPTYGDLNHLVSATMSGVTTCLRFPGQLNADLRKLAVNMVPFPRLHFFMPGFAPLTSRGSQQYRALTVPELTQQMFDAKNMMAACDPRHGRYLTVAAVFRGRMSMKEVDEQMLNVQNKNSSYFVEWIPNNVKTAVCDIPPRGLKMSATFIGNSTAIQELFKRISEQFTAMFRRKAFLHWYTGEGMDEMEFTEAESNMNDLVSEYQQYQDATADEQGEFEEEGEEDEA
How it was run: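 Porcine brain tubulin at a final 2 mg/mL, assembled with compound at a single 100 μM. Inhibition taken from the absorbance change at 351 nm after 20 min at 30 °C, relative to controls without compound.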

Row | IC50 [1] [µM] | IC50 [2] [µM] | IC50 (Tubulin) [µM] | inhibition (Tubulin (Sus scrofa)) [%] | Structure (SMILES) | IC50 (Leishmania donovani) [µM] | IC50 [3] [µM]
1 | – | – | – | – | N=C(N)c1ccc(OCCCCCOc2ccc(C(=N)N)cc2)cc1 [PENTAMIDINE] | 2.3 | –
2 | > 100 | > 50 | – | – | CCCCN(CCCC)c1c(C(N)=O)cc(S(=O)(=O)Nc2ccccc2)cc1C(N)=O | > 50 | –
3 | > 100 | 4 | > 50 | 50 | CCCCN(CCCC)c1c(N)cc(S(=O)(=O)Nc2ccccc2)cc1N | 12 | 27
4 | 6.6 | 0.26 | > 50 | – | CCCCN(CCCC)c1c(C#N)cc(S(=O)(=O)Nc2ccccc2)cc1C#N | 4.4 | 16
5 | > 100 | > 50 | – | – | CCCCN(CCCC)c1c(C(=O)O)cc(S(=O)(=O)Nc2ccccc2)cc1C(=O)O | > 50 | –
6 | 9.1 | 1.6 | > 50 | – | CCCCN(CCCC)c1c(Cl)cc(S(=O)(=O)Nc2ccccc2)cc1Cl | 11 | 19
7 | > 100 | > 50 | – | – | CCCCN(CCCC)c1c(C(=O)OC)cc(S(=O)(=O)Nc2ccccc2)cc1C(=O)OC | > 50 | –
8 | 7.4 | 0.18 | > 40 | – | CCCCN(CCCC)c1c([N+](=O)[O-])cc(S(=O)(=O)Nc2ccccc2)cc1[N+](=O)[O-] | 2.3 | 9.7
9 | > 100 | 1.6 | > 100 | – | CCCCN(CCCC)c1c(C(C)=O)cc(S(=O)(=O)Nc2ccccc2)cc1C(C)=O | 30 | 26
10 | – | – | – | – | COc1cc([C@@H]2c3cc4c(cc3[C@H](O)[C@H]3COC(=O)[C@H]23)OCO4)cc(OC)c1OC [PODOFILOX] | – | 0.016
11 | – | 0.077 | – | – | Cc1ccc(C(=O)Nc2ccc(S(=O)(=O)O)c3cc(S(=O)(=O)O)cc(S(=O)(=O)O)c23)cc1NC(=O)c1cccc(NC(=O)Nc2cccc(C(=O)Nc3cc(C(=O)Nc4ccc(S(=O)(=O)O)c5cc(S(=O)(=O)O)cc(S(=O)(=O)O)c45)ccc3C)c2)c1 [SURAMIN] | – | –
